In the RNAGym collection of RNA variant scans (doi:10.1126/science.aae0568) one finds yeast fitness data, which are given here for 167 variants.

Variants at the floor of the assay were thinned out.

The labels stand for the following.
B1: tRNA (parent)
chain: GUUCCGUUGGCGUAAUGGUAACGCGUCUCCCUCCUAAGGAGAAGACUGCGGGUUCGAGUCCCGUACGGAACG

The series covers variants of B1. The series can be described thus: yeast fitness relative to wild type (ratio to wild type); higher = fitter; tRNA-Arg(CCU), competitive growth, 37 C, YPD. Summed up:
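Changes in genotype frequencies gave Darwinian fitness relative to wild type. Frequencies were read by 100-nucleotide paired-end sequencing of gene amplicons before and after pooled Saccharomyces cerevisiae strains, carrying tRNA-Arg(CCU) gene variants at the native locus, were competed in YPD at 37°C for 24 hours in six replicates. A genotype was kept only with ≥ 100 starting reads, and estimates < 0.5 were set to 0.5.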
For U2C A45C, the yeast fitness stood at 1.01.

As to U2C A45G, the yeast fitness was 0.883.

For the variant U2C A15C C55G A57C C66A, the yeast fitness is ≤ 0.5.

Consider U2C A14G C29A C46G, for which the yeast fitness is ≤ 0.5.

Turning to U2C A21G A65U, the yeast fitness came to 0.665.

As for U2C A15U A20U, the yeast fitness was ≤ 0.5.

As for U2C A57C, the yeast fitness turned out to be 0.679.

In the case of U2C A57U, the yeast fitness was found to be 0.685.

For the variant U2C A40G A43U A45C, the yeast fitness was ≤ 0.5.

Regarding U2A U28C G41C U54A, the yeast fitness turned out to be 0.56.

As for U2C C4U C34A A65C C66G, the yeast fitness is 0.583.

In the case of U2C C4G, the yeast fitness worked out at 0.965.

On to U2C C4A, for which the yeast fitness came out at 0.877.

As to U2C A45G G68A, the yeast fitness is ≤ 0.5.

U2A U64A A70U: the yeast fitness was 1.06.

Consider U2C A40G A43U A45C A57G A65C, for which the yeast fitness stood at 0.52.

Regarding U2C A15G, the yeast fitness is 0.91.

As for U2C A43U G48A C61G A70C, the yeast fitness was ≤ 0.5.

In the case of U2C A40U U54A, the yeast fitness was ≤ 0.5.

U2C C4A U13C C29U U47A G52A C62U: the yeast fitness is ≤ 0.5.

On to U2C A21C C30A C62U A70U, for which the yeast fitness is ≤ 0.5.

Consider U2C A42G C61G, for which the yeast fitness is ≤ 0.5.

In the case of U2A U28A G51C A57C, the yeast fitness is ≤ 0.5.

Take U2C A20U C34G A42G A43U A65G: the yeast fitness was ≤ 0.5.

For U2A U47C C66U, the yeast fitness turned out to be 0.683.

U2C A14G C46U: the yeast fitness was 0.669.

For U2C A14G C46U C60A, the yeast fitness is ≤ 0.5.

U2C A43U G50A U54G G68C: the yeast fitness is ≤ 0.5.

Consider U2C A20G C62U, for which the yeast fitness is 0.599.

On to U2C A57C A69U, for which the yeast fitness worked out at 0.578.

For the variant U2C A70U, the yeast fitness amounted to 1.06.

For the variant U2C C4U C34U, the yeast fitness stood at 0.719.

In the case of U2C A15U A37G, the yeast fitness is ≤ 0.5.

Regarding U2C A40G A45C, the yeast fitness was ≤ 0.5.

Take U2C A20C C29G A36C G52C A57U: the yeast fitness was ≤ 0.5.

In the case of U2C A42G A45C C61G, the yeast fitness is ≤ 0.5.

For U2C C4A C60A C62U, the yeast fitness was ≤ 0.5.

Turning to U2C A14C A37U A40C, the yeast fitness was ≤ 0.5.

Regarding U2C C4A G23A C61A, the yeast fitness was ≤ 0.5.

As for U2C A40G C61A, the yeast fitness is ≤ 0.5.

U2C A14C A15G U16A: the yeast fitness was ≤ 0.5.

As to U2C A15C C22A C31U C55A, the yeast fitness was ≤ 0.5.

For U2C A20G, the yeast fitness stood at 0.98.

With U2C A20C, the yeast fitness stood at 0.98.

U2C A37U G48A C61U: the yeast fitness is ≤ 0.5.

Take U2C A40C C66U: the yeast fitness turned out to be 0.524.

For the variant U2C A15G G44A G50C A70G, the yeast fitness was ≤ 0.5.

With U2C A21U U32A A40C G56C, the yeast fitness was ≤ 0.5.

With U2A U54A, the yeast fitness was 0.613.

U2C A14G C22A C27A C29U A42C: the yeast fitness was ≤ 0.5.

With U2C A43U U47C, the yeast fitness stood at 0.749.

As for U2C A15C U19C C22G C34U G39C C62U A65C, the yeast fitness is ≤ 0.5.

U2A U28C G39A: the yeast fitness amounted to 0.508.

As to U2C A21G G68A, the yeast fitness came out at 0.864.

Turning to U2C A40C G48A, the yeast fitness turned out to be 0.751.

In the case of U2A U32A C62G, the yeast fitness was found to be 0.509.

Take U2A U64A: the yeast fitness turned out to be 0.855.

As for U2A U32C U53C, the yeast fitness was ≤ 0.5.

Turning to U2C A14G, the yeast fitness is 0.863.

U2C A45C C49U: the yeast fitness was 0.698.

As to U2C A14G G18A G41A A69C, the yeast fitness was ≤ 0.5.

In the case of U2C A43G C49A A57U, the yeast fitness is ≤ 0.5.

With U2C A14C A40G, the yeast fitness worked out at 0.775.

As to U2C A14C A40C, the yeast fitness is ≤ 0.5.

Consider U2C A15C A20C A65U, for which the yeast fitness was 0.52.

For U2C A37G A40G A45U, the yeast fitness was ≤ 0.5.

On to U2C C4A C11U C60A C62U, for which the yeast fitness was ≤ 0.5.

U2C A69U: the yeast fitness was determined as 0.96.

As for U2C A69C, the yeast fitness was 0.872.

Regarding U2C A20G C27G A37C G38C A43G C55A, the yeast fitness is ≤ 0.5.

Regarding U2C A14G A42C, the yeast fitness is 0.575.

For the variant U2C C4U C31A C33U G56C, the yeast fitness was ≤ 0.5.

Take U2C A15C G23C C31A: the yeast fitness was ≤ 0.5.

For U2C A14G G48C, the yeast fitness is 0.709.

Consider U2C A15U C34A G39C A40C G56C C61G C62G G68C, for which the yeast fitness was ≤ 0.5.

With U2C C4G C27G U32A U35C C49A U59C, the yeast fitness is ≤ 0.5.

For the variant U2C A20U C61A G67A, the yeast fitness is ≤ 0.5.

As for U2C A40U G58C, the yeast fitness amounted to 0.705.

Regarding U2C A20G C27G A37C G38C A43G A69U, the yeast fitness was ≤ 0.5.

For U2C A40C A57C C66U, the yeast fitness was ≤ 0.5.

Regarding U2C A45G G56C, the yeast fitness amounted to 0.575.

With U2C A37U G52A, the yeast fitness was ≤ 0.5.

Consider U2C C4U G48A, for which the yeast fitness is 0.538.

As for U2C A37G G68C, the yeast fitness is ≤ 0.5.

As to U2C A14C C46A, the yeast fitness was ≤ 0.5.

Consider U2C A36C G38C C55U C62A, for which the yeast fitness is ≤ 0.5.

Regarding U2C A36U C46G A69U, the yeast fitness is 0.517.

Take U2C A43U: the yeast fitness worked out at 0.989.

Consider U2C A21G C33G U35C U59A A69U, for which the yeast fitness is ≤ 0.5.

With U2A U59C, the yeast fitness came to 0.995.

For the variant U2C A14G G17A C46U C60A, the yeast fitness is ≤ 0.5.

In the case of U2C A42G G63A, the yeast fitness was found to be 0.543.

In the case of U2C A65U G67A, the yeast fitness is 0.698.

On to U2C A14G A57C A69U, for which the yeast fitness was ≤ 0.5.

Consider U2C A15C C55G A57C, for which the yeast fitness came to 0.512.

As to U2C A40G G68C, the yeast fitness came to 0.571.

With U2A U35C, the yeast fitness amounted to 0.875.

For U2C A20U A69C, the yeast fitness is 0.636.

Take U2C A42C U54A G67C A69U: the yeast fitness was ≤ 0.5.

As to U2C A20G C30U, the yeast fitness is 0.576.

Consider U2C A37G G38C C49U G52C A57C A65C, for which the yeast fitness is ≤ 0.5.

As for U2C A14G G18A U32A G44A G56C, the yeast fitness is ≤ 0.5.

U2A U32A G67A: the yeast fitness is ≤ 0.5.

With U2C A45C C46U G68C, the yeast fitness is ≤ 0.5.

Take U2C A14U C31U C62G: the yeast fitness is ≤ 0.5.

As to U2C A20U G25A C27G G67A, the yeast fitness was ≤ 0.5.

For the variant U2C A15U A20U C27U C61G, the yeast fitness was ≤ 0.5.

U2C A21C A42U U54A: the yeast fitness was ≤ 0.5.

Turning to U2C A45U C46G G58C U59C A65G C66G, the yeast fitness was found to be 0.628.

Regarding U2A U28A A37C U64C A65G, the yeast fitness was ≤ 0.5.

On to U2A U32C C33A G51C G68A, for which the yeast fitness was ≤ 0.5.

For U2C A15U U16C G23C, the yeast fitness was ≤ 0.5.

As for U2C A14C C31A, the yeast fitness is ≤ 0.5.

With U2C C4G G6C G18A C24U C27A U35C G41A U47C, the yeast fitness is ≤ 0.5.

Take U2C A15U C46A: the yeast fitness was ≤ 0.5.

Consider U2C A15G U19A A20U A37U A45G U47G C61G, for which the yeast fitness came to 0.676.

As for U2C A40C, the yeast fitness was determined as 0.851.

On to U2C A21U A40C G56C, for which the yeast fitness stood at 0.66.

Consider U2C A20U A45G, for which the yeast fitness is ≤ 0.5.

For U2C A14U A21U, the yeast fitness was found to be 0.596.

In the case of U2C A37U U53A G63A, the yeast fitness is ≤ 0.5.

Turning to U2C A42G C55U, the yeast fitness was ≤ 0.5.

U2A U32C: the yeast fitness was found to be 0.954.

For U2C A36C, the yeast fitness is 0.543.

Consider U2C A36U, for which the yeast fitness was found to be 0.682.

As to U2C A36G, the yeast fitness is 0.907.

For U2C C4U C34U C55U G68C, the yeast fitness was ≤ 0.5.

Regarding U2A U28C G39A C62U A65U, the yeast fitness is ≤ 0.5.

Consider U2C A14C C46A A65G, for which the yeast fitness was ≤ 0.5.

Regarding U2C A15G A69C, the yeast fitness was 0.691.

U2C A21G A36G G38C: the yeast fitness is ≤ 0.5.

Regarding U2C C4G G9A C24U A45C, the yeast fitness is ≤ 0.5.

For U2C A15C G23A C31G A45U, the yeast fitness was found to be 0.61.

Consider U2A U59C C66G, for which the yeast fitness came out at 0.537.

With U2C A21U U35A G41C U47A G67C, the yeast fitness is ≤ 0.5.

For the variant U2C A37G C55G U64A, the yeast fitness is ≤ 0.5.

In the case of U2C A14U C61G A70G, the yeast fitness is ≤ 0.5.

As to U2C A21G C33G A69C, the yeast fitness was found to be 0.57.

Regarding U2C A36C G39A A57U, the yeast fitness was 0.539.

Turning to U2C A37U A43U, the yeast fitness turned out to be 0.568.

Turning to U2C A65U, the yeast fitness came out at 1.05.

Regarding U2A U54A A65U, the yeast fitness was ≤ 0.5.

Turning to U2C C4U C27U A45C G48A G56C, the yeast fitness was ≤ 0.5.

In the case of U2C C4A C29G, the yeast fitness was determined as 0.704.

Consider U2C A20U A40U C62A C66A, for which the yeast fitness was ≤ 0.5.

Regarding U2A U28G A40C G67C, the yeast fitness was 0.639.

Take U2A U28A C55G A70G: the yeast fitness was ≤ 0.5.

With U2C A36G C61G U64C, the yeast fitness is ≤ 0.5.

Regarding U2C A43C A45C G51C, the yeast fitness is ≤ 0.5.

U2C A45G C49G: the yeast fitness was ≤ 0.5.

Regarding U2C A20C A65U, the yeast fitness amounted to 0.641.

U2C A37U: the yeast fitness is 0.826.

U2C A37C: the yeast fitness was 0.81.

As for U2C A37G, the yeast fitness came to 0.67.

Take U2C C4G C22U C30A: the yeast fitness was ≤ 0.5.

Regarding U2A U47G G50C, the yeast fitness is ≤ 0.5.

Regarding U2A U35A A45C, the yeast fitness is ≤ 0.5.

Take U2C A14G G18A U32A G44A: the yeast fitness amounted to 0.527.

Consider U2A U47C, for which the yeast fitness turned out to be 1.08.

As for U2C A20G C22U C24A A69G, the yeast fitness is ≤ 0.5.

For the variant U2C A43U G50A U54G C62U, the yeast fitness is ≤ 0.5.

On to U2C A40G U59C, for which the yeast fitness was determined as 0.587.

Regarding U2C A14C G39A, the yeast fitness is ≤ 0.5.

For the variant U2C A42C C66U, the yeast fitness was 0.574.

On to U2C A14G G18A U32A C66G, for which the yeast fitness was ≤ 0.5.

Consider U2C C4A C27G C34G G51A, for which the yeast fitness came out at 0.514.

As for U2C C4U A42G, the yeast fitness amounted to 0.512.
